# In the library only some 4.8% were active in any assay of this set; here they are far more common.
# WT yeast gro inh – growth inhibition of WT strain, primary screen, mitochondrial fusion inhibitor project, WT and mutant strains, chemical genetic; mitochondrial fusion phenotypic screen; inhibition, % at 10 µM; actives 2.1% (n = 190,000); in the data active = inhibition above about 58%; tested in S. cerevisiae
# Efflux pump mplx – inhibitors of Candida efflux pumps in yeast, primary screen, S. cerevisiae, Nile Red, multiplex; S. cerevisiae Candida pump triplex; AID 485275, 2010; inhibition, % at 10 µM; actives 0.44% (n = 330,000);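 active = plate passing quality check with inhibition over a set limit, or well fluorescence over plate mean plus 4 SD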;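 also: Nile Red retained in pooled yeast measured as flow cytometry median fluorescence; 0% = buffer negative control and 100% = Enniatin B positive control; higher means more Nile Red kept so more efflux inhibition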
# SUMO Mot1 rescue – yeast Mot1-301 growth rescue at high temperature, primary screen, SUMOylation pathway inhibitor project, S. cerevisiae, ATP luminescence, 38.5C; S. cerevisiae Mot1-301 growth rescue; percent above DMSO median, 100 means doubled; growth rescue, % at 18.8 µM; actives 1% (n = 320,000);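 active = every valid replicate shows activation above 250% relative to neutral control wells; inactive = the rest, any valid replicate at or below 250%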;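 also: OY570 slx delta 5 strain wells were the positive control but not used for scaling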
# T cruzi inh – inhibitors of intracellular T. cruzi growth, primary screen, luminescence, NIH3T3 host cells. T. cruzi beta-gal in NIH3T3, 90 h. inhibition, % (no concentration beside the values). actives 1.4% (n = 300,000). AID 1885, 2009;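 active = mean inhibition across valid replicates above about 55%, limit read from the data; inconclusive = mean below that limit but half or more replicates reach it; inactive = mean below it, under half of replicates reach it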;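 also: signal also drops with host cell toxicity which is not excluded here; 0% = plate median of DMSO wells and 100% = zero luminescence signal; higher percent means less beta-gal luminescence so fewer parasites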
#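 assay system = mouse NIH/3T3 fibroblasts infected with β-gal-expressing T. cruzi Tulahuen C4 | input = 5,000 NIH/3T3 host cells per well | buffer or medium = DMEM plus 2% FBS | timing = 3 h host attachment, then at least 90 h co-culture | measured by = GalScreen luminescence, 60 min | evaluation = luminescence reflecting intracellular parasite burden, expressed as percent inhibition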
# CSC inhib – cancer stem cell viability inhibitors, primary screen, luminescence | cancer stem cell-like cells viability | inhibition, % at 7.5 µM | actives 1.1% (n = 300,000) | AID 2717, 2010; in the data active = inhibition above about 75%; inconclusive = no clear call, values can overlap the other calls; tested in HMLE shEcad cells
# Beta cell apopt – inhibitors of cytokine-induced beta cell apoptosis, primary screen, luminescence. AID 435005, 2010. actives 0.8% (n = 300,000). INS-1E cytokine-induced death, ATP luminescence, 48 h; percent of positive-control rescue, neutral wells zero. protection from apoptosis, % (concentration not given with the values);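 active = Every replicate reaches about 75%, or at least half do and their mean reaches it too, limit read from the data; inconclusive = At least half of replicates reach the limit but their mean does not; inactive = Under half of replicates reach the limit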;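 also: 0% = cytokine-treated negative control wells and 100% = positive control rescue; higher means more ATP so stronger rescue from cytokine killing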
# Active calls of the source: *; i = inactive; ? = inconclusive; · = no result shown.
SMILES,WT yeast gro inh,Efflux pump mplx,SUMO Mot1 rescue,T cruzi inh,CSC inhib,Beta cell apopt
O=[N+]([O-])c1ccc(N2CCN(S(=O)(=O)c3ccc(Cl)cc3)CC2)cc1NCc1cccnc1,9,0,·,60*,3,-7
CC(=O)Nc1ccc(S(=O)(=O)N2CCN(c3ccc(C)c(Cl)c3)CC2)cc1,27,0,0,-1,9,-1
Cc1ccc(NC(=O)C2CCCO2)cc1[N+](=O)[O-] (configuration not stated),2,0,-9,-7,-15,-2
CC(=O)Nc1ccc(NC(=O)CCn2c(=O)oc3ccccc32)cc1,·,0,-13,0,-15,-4
CN(C)Cc1nc2ccccc2c(=O)n1Cc1nc(-c2cc3ccccc3o2)cs1,-24,0,39,65*,34,3
CCN1CCN(CCCOc2ccc(-c3ccccc3)cc2)CC1,22,0,91,72*,125*,19
O=C(CO/N=C/c1cccc([N+](=O)[O-])c1)Nc1ccc2ccccc2c1,28,0,338*,2,-17,-1
O=C(NC1CCN(S(=O)(=O)c2ccc(F)cc2)CC1)c1cccnc1,·,0,17,8,·,-4
COc1ccccc1C(CCNCc1ccccc1)c1ccc(OC(C)C)cc1 (configuration not stated),·,0,-25,31,58,23
C=C1SC(Nc2c(C)cccc2C)=NC12CCCCC2,·,0,41,64*,52,9
Cc1ccc(Cl)cc1NC(=S)NN,·,0,21,-7,-7,-13
Cc1ccc(OC(F)F)c(NC(=O)Nc2cccc(C(F)(F)F)c2)c1,49,0,50,55*,5,66
NC(=S)N/N=C\c1ccccc1OCc1ccccc1,54,0,-3,55*,6,2
O=C(CCCN1C(=O)/C(=C\c2ccco2)SC1=S)Nc1ccc2ccccc2c1,-7,0,21,-7,86*,-8
COc1ccc(-c2nc(C(N)=O)c3[nH]c(=O)n(-c4cccc(C)c4)c3n2)c(OC)c1,7,0,18,4,-9,3
CSc1ccc(CN2CCC(N3CC(C)OC(C)C3)CC2)cc1 (configuration not stated),·,0,285*,11,3,0
C=CCn1c(COc2ccccc2-c2ccccc2)nnc1SCC(=O)NC(=O)NCc1ccco1,95*,0,21,-2,16,-8
CC(C)C[C@H](NC(=O)[C@@H]1Cc2c([nH]c3ccccc23)C2c3ccccc3C(=O)N21)C(=O)NCC1CCCO1 (some centres not stated),·,0,283,14,-2,-2
Cc1cccn2cc(COc3ccc(-c4ccccc4)cc3)nc12,80*,·,·,21,·,·
CC(=O)N1N=C(c2ccc(C)cc2)OC1c1ccc(Br)cc1 (configuration not stated),63*,0,-30,2,-12,·
Cc1cccc(N(Cc2ccccc2)C(=O)C2CCN(C(=O)c3ccccc3C)CC2)c1,·,0,0,·,-11,-2
COc1cccc(-c2sc3ccc(OC)cc3c2C#CC(C)(C)O)c1,·,1,2,·,118*,-6
CC(=O)Nc1ccc(C(=O)OCc2ccc(F)cc2)cc1,31,0,6,13,7,-8
Cc1c(NC(=O)C(C)Oc2ccc(Br)cc2)c(=O)n(-c2ccccc2)n1C (configuration not stated),·,0,-1,·,-20,2
Cc1ccc(N2CCN(c3ccc(C)cc3)C2c2ccncc2)cc1,-15,0,17,29,-8,-1
SMILES,WT yeast gro inh,Efflux pump mplx,SUMO Mot1 rescue,T cruzi inh,CSC inhib,Beta cell apopt
CCCCSc1nnc(CNC(=O)C23CC4CC(CC(C4)C2)C3)n1Cc1ccccc1,59*,0,-27,20,42,2
CCCn1c(SC(C)C(=O)NC2CC2)nnc1-c1ccncc1 (configuration not stated),·,0,2,·,·,-2
CCN(c1ccccc1)S(=O)(=O)c1ccc(OC)c(NC(=O)CNCCc2ccccc2)c1,13,0,-18,58*,19,45
Cc1cc(C(=O)O)cc(Br)c1N,-13,0,326*,-8,-7,0
Cc1cc(Cl)ccc1OCC(=O)OCC(=O)N(CC(C)C)c1c(N)n(Cc2ccccc2)c(=O)[nH]c1=O,·,0,392,2,7,-4
CCCCCOCC(O)CCC(=O)NN (configuration not stated),-8,0,287,-11,19,-2
COc1cc(C(=O)NCCc2ncccc2C)ccc1OC1CCN(C(C)=O)CC1,·,0,-11,1,-8,-3
C/C=C/C(O)c1ccc2ccccc2c1 (configuration not stated),·,0,-24,-26,1,4
C=CCN(c1ccccc1)S(=O)(=O)c1cccc(C(=O)Nc2ncccc2O)c1,·,0,1,14,-1,-3
COc1ccccc1CCN1C(=S)NC(C)(C)CC1(C)O (configuration not stated),70*,0,64,-19,-1,0
O=C(NCc1cccnc1)/C(=C\c1ccc(-c2ccc(Cl)c(Cl)c2)o1)S(=O)(=O)c1ccccc1,53,0,19,45,113*,105*
O=c1cc(Cn2ccnc2)c2cc(O)ccc2o1,·,0,7,-12,-5,1
OCC[C@@H]1C[C@H](O)[C@@H](O)[C@]2(OCc3ccccc32)O1,·,0,251,-3,0,-3
Brc1ccccc1CN1CCN(Cc2c[nH]c3ccccc23)CC1,·,0,-18,7,4,130*
CSS(=O)(=O)c1cccc2cccnc12,·,0,-27,16,-20,-2
Cc1ccc(NC(=O)CCN2CCC(C(N)=O)CC2)cc1,·,0,-10,-5,-10,5
O=C(CSC1CC(=O)N(CCc2ccccc2)C1=O)Nc1cccc(Cl)c1 (configuration not stated),25,0,314*,-11,-16,-48
NC(=S)N/N=C/c1coc2ccc(Cl)cc2c1=O,27,0,324*,-7,-12,·
CC(C)(C)c1ccc(Cn2nnc3c(=O)[nH]c(C4CCCN(C(=O)c5cccs5)C4)nc32)cc1 (configuration not stated),·,0,-22,32,79*,-3
CCn1nnc(NC(=O)c2ccc([N+](=O)[O-])o2)n1,-11,0,58,61*,1,-35

# Assay outcomes deposited in PubChem BioAssay by several laboratories.
